# Test system: not listed separately
# Assay: Selectivity index, ratio of CC50 for pig PEK cells to EC50 for Antiviral activity against Powassan virus infected in pig PEK cells
# Assay type: toxicity, cell-based
# Conditions: read-out: Ratio CC50/EC50
row,Structure (SMILES),selectivity ratio
1,COc1ccc(C(OCCOCn2cc3c(nc2=O)Nc2ccccc2O3)(c2ccccc2)c2ccc(OC)cc2)cc1,> 5
2,CN1c2ccccc2Oc2cn(COCCO)c(=O)nc21,> 7

# Test system: Human betaherpesvirus 5
# Assay: Antiviral activity against Human cytomegalovirus Davis
# Assay type: functional, organism-based
# Conditions: Human betaherpesvirus 5, Davis
# How it was run: (§1)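 Confluent HEL cultures received 100 CCID50 or 20 PFU of virus, with 2 h adsorption before inoculum removal. Cells were then incubated with compound from 100 μM downward. Cytopathicity or plaques were scored once untreated infected controls reached completion.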
row,Structure (SMILES),EC50 [µM]
1,Nc1ccn(C[C@@H](CO)OCP(=O)(O)O)c(=O)n1 [CIDOFOVIR],0.61
2,COc1ccc(C(OCCOCn2cc3c(nc2=O)Nc2ccccc2O3)(c2ccccc2)c2ccc(OC)cc2)cc1,> 100
3,CN1c2ccccc2Oc2cn(COCCO)c(=O)nc21,> 100

# Test system: MDCK
# Assay: Cytotoxicity in dog MDCK cells assessed as reduction in cell viability measured after 3 days by beckman coulter counting method
# Assay type: cell-based, Canis lupus familiaris
# Conditions: mdck, 72 h, time 3 day
# How it was run: (§2)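 Cells were seeded at 5 × 10³/well, grown 24 h, then exposed to compound from 100 μM downward for 3 days at 37 °C. Cell number was counted with a Coulter counter.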
row,Structure (SMILES),CC50 [µM]
1,COc1ccc(C(OCCOCn2cc3c(nc2=O)Nc2ccccc2O3)(c2ccccc2)c2ccc(OC)cc2)cc1,> 100
2,CN1c2ccccc2Oc2cn(COCCO)c(=O)nc21,> 100

# Test system: not listed separately
# Assay: Selectivity index, ratio of CC50 for pig PEK cells to EC50 for Antiviral activity against Omsk hemorrhagic fever virus infected in pig PEK cells
# Assay type: toxicity, cell-based
# Conditions: read-out: Ratio CC50/EC50
row,Structure (SMILES),selectivity ratio
1,COc1ccc(C(OCCOCn2cc3c(nc2=O)Nc2ccccc2O3)(c2ccccc2)c2ccc(OC)cc2)cc1,> 4
2,CN1c2ccccc2Oc2cn(COCCO)c(=O)nc21,> 22

# Test system: not listed separately
# Assay: Selectivity index, ratio of CC50 for African green monkey Vero cells to EC50 for Antiviral activity against Chikungunya virus infected in African green monkey Vero cells
# Assay type: toxicity
# Conditions: read-out: Ratio CC50/EC50
row,Structure (SMILES),selectivity ratio
1,CN1c2ccccc2Oc2cn(COCCO)c(=O)nc21,> 6

# Test system: HEp-2
# Assay: Cytotoxicity in human Hep2 cells assessed as reduction in cell viability measured after 3 days by beckman coulter counting method
# Assay type: functional
# Conditions: HEp-2, 72 h, time 3 day
# How it was run: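 Hep2 cells seeded at 5 × 10³ cells/well and allowed to grow 24 h, then exposed to compound dilutions starting at 100 μM for 3 days at 37 °C. Cell number measured by Coulter counter.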
row,Structure (SMILES),CC50 [µM]
1,COc1ccc(C(OCCOCn2cc3c(nc2=O)Nc2ccccc2O3)(c2ccccc2)c2ccc(OC)cc2)cc1,> 100
2,CN1c2ccccc2Oc2cn(COCCO)c(=O)nc21,> 100

# Test system: Tick-borne encephalitis virus
# Assay: Antiviral activity against Tick-borne encephalitis virus infected in pig PEK cells assessed as reduction in virus plaque formation preincubated with virus for 1 hr followed by cell infection and measured after 1 hr by crystal violet staining based assay
# Assay type: functional, organism-based
# Conditions: not given
row,Structure (SMILES),EC50 [µM]
1,COc1ccc(C(OCCOCn2cc3c(nc2=O)Nc2ccccc2O3)(c2ccccc2)c2ccc(OC)cc2)cc1,36
2,CN1c2ccccc2Oc2cn(COCCO)c(=O)nc21,16

# Test system: Omsk hemorrhagic fever virus
# Assay: Antiviral activity against Omsk hemorrhagic fever virus infected in pig PEK cells assessed as reduction in virus plaque formation preincubated with virus for 1 hr followed by cell infection and measured after 1 hr by crystal violet staining based assay
# Assay type: functional, organism-based
# Conditions: not given
row,Structure (SMILES),EC50 [µM]
1,COc1ccc(C(OCCOCn2cc3c(nc2=O)Nc2ccccc2O3)(c2ccccc2)c2ccc(OC)cc2)cc1,21.4
2,CN1c2ccccc2Oc2cn(COCCO)c(=O)nc21,4.5

# Test system: Powassan virus
# Assay: Antiviral activity against Powassan virus infected in pig PEK cells assessed as reduction in virus plaque formation preincubated with virus for 1 hr followed by cell infection and measured after 1 hr by crystal violet staining based assay
# Assay type: functional, organism-based
# Conditions: not given
row,Structure (SMILES),EC50 [µM]
1,COc1ccc(C(OCCOCn2cc3c(nc2=O)Nc2ccccc2O3)(c2ccccc2)c2ccc(OC)cc2)cc1,21
2,CN1c2ccccc2Oc2cn(COCCO)c(=O)nc21,13.5

# Test system: HEL
# Assay: Cytotoxicity against human HEL cells assessed as reduction in cell viability measured after 3 days by beckman coulter counting method
# Assay type: cell-based
# Conditions: 72 h, time 3 day
# How it was run: as §2
row,Structure (SMILES),CC50 [µM]
1,Nc1ccn(C[C@@H](CO)OCP(=O)(O)O)c(=O)n1 [CIDOFOVIR],> 300
2,COc1ccc(C(OCCOCn2cc3c(nc2=O)Nc2ccccc2O3)(c2ccccc2)c2ccc(OC)cc2)cc1,> 100
3,CN1c2ccccc2Oc2cn(COCCO)c(=O)nc21,> 100

# Test system: Chikungunya virus
# Assay: Antiviral activity against Chikungunya virus infected in African green monkey Vero cells assessed as reduction in virus plaque formation preincubated with virus for 1 hr followed by cell infection and measured after 1 hr by crystal violet staining based assay
# Assay type: functional, organism-based
# Conditions: not given
row,Structure (SMILES),EC50 [µM]
1,COc1ccc(C(OCCOCn2cc3c(nc2=O)Nc2ccccc2O3)(c2ccccc2)c2ccc(OC)cc2)cc1,> 50
2,CN1c2ccccc2Oc2cn(COCCO)c(=O)nc21,15

# Test system: Influenza A virus
# Assay: Antiviral activity against Influenza A virus (H1N1) infected in MDCK cells assessed as reduction in cytopathic effect preincubated with cells for 1 hrs followed by viral addition and measured after 24 hrs by Reed-Muench method
# Assay type: functional, organism-based
# Conditions: not given
# How it was run: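 MDCK monolayers were pre-incubated 1 h at 37 °C with 3-fold compound dilutions (from 2 mg/mL DMSO stock), then infected at MOI 1 for 24 h. Supernatant yield was titrated by 10-fold dilutions on fresh MDCK for 72 h. Titre was read by hemagglutination with 1% chicken erythrocytes and calculated by Reed-Muench as TID50 per 100 μL.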
row,Structure (SMILES),EC50 [µM]
1,COc1ccc(C(OCCOCn2cc3c(nc2=O)Nc2ccccc2O3)(c2ccccc2)c2ccc(OC)cc2)cc1,14
2,CN1c2ccccc2Oc2cn(COCCO)c(=O)nc21,33

# Test system: not listed separately
# Assay: Selectivity index, ratio of CC50 for pig PEK cells to EC50 for Antiviral activity against Tick-borne virus encephalitis infected in pig PEK cells
# Assay type: toxicity, cell-based
# Conditions: read-out: Ratio CC50/EC50
row,Structure (SMILES),selectivity ratio
1,COc1ccc(C(OCCOCn2cc3c(nc2=O)Nc2ccccc2O3)(c2ccccc2)c2ccc(OC)cc2)cc1,> 2
2,CN1c2ccccc2Oc2cn(COCCO)c(=O)nc21,> 6

# Test system: not listed separately
# Assay: Cytotoxicity in pig PEK cells assessed as reduction in cell viability measured after 5 days by resazurin dye based assay
# Set-up: species or system Sus scrofa, Kidney
# Conditions: 120 h, time 5 day
# How it was run: (§3)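 Cells (about 10⁵/well, 5% FBS) were added to two-fold compound dilutions (eight concentrations from 100 μM; DMSO control) and held 5 days at 36.5 °C in CO2. Medium was then replaced with resazurin (25 μg/mL) for 4 h and stopped with SDS. Fluorescence was read at Ex 525 / Em 580–640 nm, with background wells without resazurin subtracted. Done in two replicates; CC50 calculated.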
row,Structure (SMILES),CC50 [µM]
1,COc1ccc(C(OCCOCn2cc3c(nc2=O)Nc2ccccc2O3)(c2ccccc2)c2ccc(OC)cc2)cc1,> 100
2,CN1c2ccccc2Oc2cn(COCCO)c(=O)nc21,> 100

# Test system: Human alphaherpesvirus 3
# Assay: Antiviral activity against thymidine kinase positive Varicella zoster virus
# Assay type: functional, organism-based
# Conditions: not given
# How it was run: as §1
row,Structure (SMILES),EC50 [µM]
1,COc1ccc(C(OCCOCn2cc3c(nc2=O)Nc2ccccc2O3)(c2ccccc2)c2ccc(OC)cc2)cc1,> 100
2,CN1c2ccccc2Oc2cn(COCCO)c(=O)nc21,> 100

# Test system: Vero
# Assay: Cytotoxicity in African green monkey Vero cells assessed as reduction in cell viability measured after 5 days by resazurin dye based assay
# Conditions: chlorocebus sabaeus, vero, 120 h; time 5 day
# How it was run: as §3
row,Structure (SMILES),CC50 [µM]
1,COc1ccc(C(OCCOCn2cc3c(nc2=O)Nc2ccccc2O3)(c2ccccc2)c2ccc(OC)cc2)cc1,> 100
2,CN1c2ccccc2Oc2cn(COCCO)c(=O)nc21,> 100

# Test system: SARS-CoV-2
# Assay: Antiviral activity against SARS COV-2 infected in monkey vero cells assessed as reduction in virus-induced cytopathic effect preincubated with virus for 1 hr followed by cell infection and measured after 5 days by microscopic analysis
# Assay type: functional, organism-based
# Conditions: Severe acute respiratory syndrome coronavirus 2, Vero
row,Structure (SMILES),EC50 [µM]
1,COc1ccc(C(OCCOCn2cc3c(nc2=O)Nc2ccccc2O3)(c2ccccc2)c2ccc(OC)cc2)cc1,> 100
2,CN1c2ccccc2Oc2cn(COCCO)c(=O)nc21,> 100

# Test system: Human betaherpesvirus 5
# Assay: Antiviral activity against Human cytomegalovirus AD169
# Assay type: functional, organism-based
# Conditions: Human betaherpesvirus 5, AD169
# How it was run: as §1
row,Structure (SMILES),EC50 [µM]
1,COc1ccc(C(OCCOCn2cc3c(nc2=O)Nc2ccccc2O3)(c2ccccc2)c2ccc(OC)cc2)cc1,> 100
2,CN1c2ccccc2Oc2cn(COCCO)c(=O)nc21,> 100

# Test system: Human alphaherpesvirus 3
# Assay: Antiviral activity against thymidine kinase deficient Varicella zoster virus
# Assay type: functional, organism-based
# Conditions: not given
# How it was run: as §1
row,Structure (SMILES),EC50 [µM]
1,COc1ccc(C(OCCOCn2cc3c(nc2=O)Nc2ccccc2O3)(c2ccccc2)c2ccc(OC)cc2)cc1,> 100
2,CN1c2ccccc2Oc2cn(COCCO)c(=O)nc21,> 100

# Test system: Respiratory syncytial virus
# Assay: Antiviral activity against Respiratory syncytial virus assessed as reduction in virus-induced cytopathic effect by MTS assay
# Assay type: functional, organism-based
# Conditions: human respiratory syncytial virus
row,Structure (SMILES),EC50 [µM]
1,COc1ccc(C(OCCOCn2cc3c(nc2=O)Nc2ccccc2O3)(c2ccccc2)c2ccc(OC)cc2)cc1,> 100
2,CN1c2ccccc2Oc2cn(COCCO)c(=O)nc21,> 100
